In data set [1] the target is T1, Sodium/glucose cotransporter 2 (Homo sapiens, UniProt P31639).
T1 sequence (P31639 whole entry): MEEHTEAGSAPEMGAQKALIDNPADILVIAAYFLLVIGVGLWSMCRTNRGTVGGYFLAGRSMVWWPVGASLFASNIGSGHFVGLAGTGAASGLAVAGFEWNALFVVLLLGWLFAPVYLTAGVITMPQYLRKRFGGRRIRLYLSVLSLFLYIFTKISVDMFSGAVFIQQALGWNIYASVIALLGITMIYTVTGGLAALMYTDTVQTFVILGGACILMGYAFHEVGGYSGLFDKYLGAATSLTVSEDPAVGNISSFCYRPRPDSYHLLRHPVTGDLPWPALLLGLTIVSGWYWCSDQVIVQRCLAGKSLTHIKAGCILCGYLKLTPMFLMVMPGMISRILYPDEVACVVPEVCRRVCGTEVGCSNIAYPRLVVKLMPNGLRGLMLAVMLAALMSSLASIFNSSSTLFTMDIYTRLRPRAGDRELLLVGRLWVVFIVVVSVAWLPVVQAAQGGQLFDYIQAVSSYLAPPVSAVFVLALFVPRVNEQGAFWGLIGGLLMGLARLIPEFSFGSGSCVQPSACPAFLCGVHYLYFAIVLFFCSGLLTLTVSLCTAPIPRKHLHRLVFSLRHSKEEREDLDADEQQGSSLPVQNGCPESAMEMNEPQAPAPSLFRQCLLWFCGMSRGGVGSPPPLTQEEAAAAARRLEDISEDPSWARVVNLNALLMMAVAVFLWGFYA
Kind of data set: Inhibition of human recombinant SGLT2 expressed in CHO cells by liquid scintillation counting. Format: cell-based. Summed up:
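hSGLT2 cloned from human kidney cDNA; stable clones selected by G418 resistance. Preincubated 10 min at 37 °C in sodium-free choline buffer pH 7.4. Then 2 h at 37 °C in Na⁺ uptake buffer with 1 mM unlabeled AMG plus ¹⁴C-AMG and inhibitor or DMSO. Washed, radioactivity counted; IC50 by nonlinear regression.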

Data set [2] in a line: Elimination half life in Sprague-Dawley rat at 5 mg/kg, po. Particulars: in vivo, read-out: beta t1/2 (converted). It counts as ADME, organism-based. Also on record: dose 5 mg/kg, route oral.
The nature of data set [3]: Tmax in Sprague-Dawley rat at 5 mg/kg, po. It counts as ADME, organism-based. Also on record: dose 5 mg/kg, route oral. Particulars: in vivo.
The nature of data set [4]: Cmax in Sprague-Dawley rat at 5 mg/kg, po. Particulars: in vivo. Set-up: dose 5 mg/kg, route oral. It counts as ADME, organism-based.
Data set [5] can be described thus: Oral bioavailability in Sprague-Dawley rat at 5 mg/kg. To be noted: in vivo. Format: ADME, organism-based.
The subject of data set [6] is Rattus norvegicus. The data set can be described thus: Effect on urinary glucose excretion in normal fasted Sprague-Dawley rat at 10 mg/kg, po subsequently co-treated with glucose measured up to 24 hrs relative to untreated control. Particulars: in vivo.
Data set [7] concerns Rattus norvegicus. Kind of data set: Effect on urine volume in normal fasted Sprague-Dawley rat at 10 mg/kg, po subsequently co-treated with glucose measured up to 24 hrs relative to untreated control. It counts as ADME, organism-based. Also on record: dose 10 mg/kg, route oral. To be noted: in vivo. The essentials:
(§1)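 Overnight-fasted male SD rats placed in metabolism cages for 24 h baseline urine, then randomized and given single oral drug or vehicle followed by oral 50% aqueous glucose (2 g/kg). Urine collected 24 h, re-fed 1 h after glucose challenge. Urine volume measured and glucose determined enzymatically. Values normalized per 200 g body weight; means ± S.E.M., ANOVA with Dunnett's test.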

The test system of data set [8] is Rattus norvegicus. The data set can be described thus: Effect on urinary glucose excretion in normal fasted Sprague-Dawley rat at 10 mg/kg, po subsequently co-treated with glucose measured up to 24 hrs relative to untreated control. Format: ADME, organism-based, Urine. Also on record: dose 10 mg/kg, route oral. To be noted: in vivo. The essentials: as §1
The next data set deals with Mus musculus. The data set can be described thus: Antidiabetic activity in db/db mouse assessed as reduction in blood glucose level at 10 mg/kg, po after 4 hrs relative to untreated control. Set-up: scale not given: the % may be the effect or the level left. It counts as functional. Summed up:
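Diabetic db/db mice (n = 4 per group), randomized by weight and given single oral dose of vehicle or drug. Reduction versus vehicle controls at 4 h; means ± S.E.M., one-way ANOVA with Dunnett's test.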

As to `Cc1noc(C)c1-c1nnc(Cc2cc([C@@H]3O[C@H](CO)[C@@H](O)[C@H](O)[C@H]3O)ccc2Cl)s1`, the IC50 in data set [1] is > 10 µM. For the molecule `CCc1noc(C)c1-c1nnc(Cc2cc([C@@H]3O[C@H](CO)[C@@H](O)[C@H](O)[C@H]3O)ccc2Cl)s1`, the half-inhibitory concentration (IC50) in [1] is > 10 µM.

Take `OC[C@H]1O[C@@H](c2ccc(Cl)c(Cc3nnc(-c4csc(-c5ccncc5)n4)s3)c2)[C@H](O)[C@@H](O)[C@@H]1O`: the half-maximal inhibitory concentration (IC50) in data set [1] stood at 0.0726 µM. With `CCCc1nnc(Cc2cccc([C@@H]3O[C@H](CO)[C@@H](O)[C@H](O)[C@H]3O)c2)s1`, the IC50 in data set [1] turned out to be 6.91 µM. On to `CC(C)(C)c1nnc(Cc2cccc(C3O[C@H](CO)[C@@H](O)[C@H](O)[C@H]3O)c2)s1` (some centres not stated), for which, in data set [1], the IC50 was > 10 µM. Take `CC(C)(c1ccc(Cl)cc1)c1nnc(Cc2cc(C3O[C@H](CO)[C@@H](O)[C@H](O)[C@H]3O)ccc2Cl)s1` (some centres not stated): in data set [1], the IC50 was > 10 µM. For `Cn1nc(-c2nnc(Cc3cc([C@@H]4O[C@H](CO)[C@@H](O)[C@H](O)[C@H]4O)ccc3Cl)s2)c2ccccc21`, in data set [1], the IC50 was found to be 3.28 µM. Turning to `OC[C@H]1O[C@@H](c2ccc(Cl)c(Cc3nnc(-c4ccco4)s3)c2)[C@H](O)[C@@H](O)[C@@H]1O`, the half-life in data set [2] is 51.6 min. In data set [3], the time to peak (Tmax) was found to be 19.8 min. Besides, in [4], the peak level (Cmax) was 50 ng/mL. Further, the bioavailability in data set [5] was 7.7%. Moreover, the “fold change (FC)” value in the data set with Rattus norvegicus [6] is on record as 100; in the data set with Rattus norvegicus [7], 1.4; in the data set with Rattus norvegicus [8], 100. Also, in the data set with Mus musculus, the Activity is on record as 72.8%.

Consider `OC[C@H]1OC(c2ccc(Cl)c(Cc3nnc(Cc4ccc(Cl)cc4)s3)c2)[C@H](O)[C@@H](O)[C@@H]1O` (some centres not stated), for which the IC50 in data set [1] was found to be 2.39 µM.

Take `COc1ccc(Cc2ccccc2O[C@@H]2O[C@H](CO)[C@@H](O)[C@H](O)[C@H]2O)cc1` [SERGLIFLOZIN A]: the IC50 in data set [1] worked out at 0.00625 µM.

Broadly, the IC50 is the concentration that inhibits the measured activity by half. By Tmax is commonly meant the time from dosing to the highest level. In general, Cmax refers to the peak of the concentration-time curve. As a reminder, the bioavailability is the share of a dose that reaches the circulation, judged against a reference dose that is usually intravenous.

The values are drawn from ChEMBL document CHEMBL1157636, “Novel C-aryl glucoside SGLT2 inhibitors as potential antidiabetic agents: 1,3,4-Thiadiazolylmethylphenyl glucoside congeners” (Bioorg Med Chem, 2010).
